The values that follow come from PubChem BioAssay AID588629 (Broad Institute, 2011).

Records with an inconclusive call do not appear. Activity calls are given as the source filed them.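 The calls were made as follows: active = every test run called active, with signal falling and half-effect dose at or below the top valid dose; inconclusive = test runs give conflicting calls; inactive = all test runs inactive.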

What is called IC50 is the concentration at which inhibition is half-maximal.

The target in one test is cAMP-dependent protein kinase catalytic subunit alpha (Homo sapiens) (UniProt P17612). The test is described as follows: PKA catalytic subunit inhibitors, dose response, biochemical, Caliper mobility shift, dry powder samples, set 2 (AID 588629). The settings on record: Recombinant PKA, peptide phosphorylation. A digest of the protocol: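 Test system: recombinant His-tagged human PKA catalytic fragment, purified enzyme; Buffer or medium: MOPS pH 7 with Mg2+; Reagent: fluorescent Peptide 21 at 3 µM plus 12 µM ATP; Timing: 1 h at room temperature; Technique: Capillary electrophoresis separation of peptide and phosphopeptide after EDTA quench.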
With `COc1cc(/C=C2\SC(=NCc3ccccc3)NC2=O)ccc1O`, the IC50 was 2.9 µM.

Consider `COc1cc(/C=C2\SC(=Nc3ccccc3Cl)NC2=O)ccc1O`, for which the IC50 was 3.66 µM. The same measure, in the same setting: for `O=C(Nc1ccccc1-c1nc2cc(Cl)c(Cl)cc2[nH]c1=O)c1cccs1` the value was 4.88 µM; for `O=C(Nc1ccccc1-c1nc2ccccc2[nH]c1=O)c1cc2ccccc2s1`, 6.73 µM.

The test is the same for the next values; noted with them: Recombinant PKA, peptide phosphorylation, at 10 µM (top of the series).
For the molecule `COc1ccc(/C=C2\SC(=Nc3ccccc3OC)NC2=O)cc1`, the “% substrate conversion (lower = inhibition)” value is “inactive”. On to `O=C(Nc1ccccc1-c1nc2cc(F)c(F)cc2[nH]c1=O)c1cccs1`, for which the “% substrate conversion (lower = inhibition)” value is “inactive”. Consider `COc1ccccc1N=C1NC(=O)/C(=C/c2cc(C)on2)S1`, for which the “% substrate conversion (lower = inhibition)” value was “inactive”. Take `COc1ccccc1/C=C1\SC(=Nc2ccccc2OC)NC1=O`: the “% substrate conversion (lower = inhibition)” value is “inactive”.

Regarding `COc1ccccc1N=C1NC(=O)/C(=C/c2ccc3c(c2)OCO3)S1`, the “% substrate conversion (lower = inhibition)” value is “inactive”. Regarding `COc1ccccc1N=C1NC(=O)/C(=C/c2cnn(C)c2)S1`, the “% substrate conversion (lower = inhibition)” value is “inactive”. In the case of `O=C(Nc1ccccc1-c1nc2ccccc2[nH]c1=O)C1CCCCC1`, the “% substrate conversion (lower = inhibition)” value was “inactive”. With `COc1ccccc1N=C1NC(=O)/C(=C/c2nc(C)cs2)S1`, the “% substrate conversion (lower = inhibition)” value is “inactive”. For the molecule `O=C(Nc1ccc(Cl)cc1-c1nc2ccccc2[nH]c1=O)c1cccs1`, the “% substrate conversion (lower = inhibition)” value is “inactive”.

As for `COc1ccccc1N=C1NC(=O)/C(=C/c2ccccn2)S1`, the “% substrate conversion (lower = inhibition)” value is “inactive”. The same measure, in the same setting: for `COc1cc(/C=C2\SC(N)=NC2=O)ccc1O` the value was “inactive”; for `O=C(Nc1ccccc1-c1nc2ccccc2[nH]c1=O)c1cccnc1`, “inactive”; for `O=C(Nc1ccccc1-c1nc2ccccc2[nH]c1=O)c1ccncc1`, “inactive”.

Take `COc1ccccc1N=C1NC(=O)/C(=C/c2ccc(-c3cccnc3)cc2)S1`: the “% substrate conversion (lower = inhibition)” value was “inactive”. For the molecule `COc1ccccc1N=C1NC(=O)/C(=C/c2ccncc2)S1`, the “% substrate conversion (lower = inhibition)” value is “inactive”. The same measure, in the same setting: for `COc1ccccc1N=C1NC(=O)/C(=C/c2cccc(Cl)c2)S1` the value was “inactive”; for `O=C(Nc1ccccc1-c1nc2ccccc2[nH]c1=O)c1ccccn1`, “inactive”; for `CC(C)c1ccc(NC(=O)c2cccs2)c(-c2nc3ccccc3[nH]c2=O)c1`, “inactive”.

For `O=C(Nc1ccc(F)cc1-c1nc2ccccc2[nH]c1=O)c1cccs1`, the “% substrate conversion (lower = inhibition)” value is “inactive”. On to `COc1cc(/C=C2\SC(=Nc3cccc(F)c3)NC2=O)ccc1O`, for which the “% substrate conversion (lower = inhibition)” value is “inactive”. For `COc1cc(/C=C2\SC(=Nc3ccc(F)cc3)NC2=O)ccc1O`, the “% substrate conversion (lower = inhibition)” value was “inactive”.

Turning to `O=C(Nc1ccccc1-c1nc2ccccc2[nH]c1=O)c1ccc(F)cc1`, the “% substrate conversion (lower = inhibition)” value was “inactive”. The same measure, in the same setting: for `COc1ccccc1N=C1NC(=O)/C(=C/c2ccc(Cl)cc2)S1` the value was “inactive”; for `COc1ccccc1N=C1NC(=O)/C(=C/c2ccccc2)S1`, “inactive”; for `O=C(Nc1ccccc1-c1nc2ccccc2[nH]c1=O)c1cccc(F)c1`, “inactive”. Still for that read-out and setting: the value for `COc1cccc(/C=C2\SC(=Nc3ccccc3OC)NC2=O)c1` was “inactive”; that for `COc1ccccc1N=C1NC(=O)/C(=C/c2ccc(F)cc2)S1` was “inactive”; that for `COc1ccccc1N=C1NC(=O)/C(=C/c2ccc(C(C)C)cc2)S1` was “inactive”. Same read-out and setting: the value for `COc1ccccc1N=C1NC(=O)/C(=C/C2CCCCC2)S1` was “inactive”; that for `COc1ccccc1N=C1NC(=O)/C(=C/c2ccccc2Cl)S1` was “inactive”; that for `O=C(Nc1ccccc1-c1nc2ccccc2[nH]c1=O)c1cccs1` was “inactive”. Turning to `COc1ccccc1N=C1NC(=O)CS1`, the “% substrate conversion (lower = inhibition)” value was “inactive”. The same measure, in the same setting: for `COc1ccc(-n2ncc3cnc(Nc4ccc(N5CCN(C)CC5)c(OC)c4)nc32)cc1` the value was “inactive”. `COc1ccc(C(=O)Nc2ccccc2-c2nc3ccccc3[nH]c2=O)cc1`: the “% substrate conversion (lower = inhibition)” value was “inactive”. The same measure, in the same setting: for `COc1cc(/C=C2\SC(=Nc3ccccc3F)NC2=O)ccc1O` the value was “inactive”; for `COc1cc(/C=C2\SC(=Nc3ccncc3)NC2=O)ccc1O`, “inactive”. For `COc1cc(/C=C2\SC(=Nc3ccc(Cl)cc3)NC2=O)ccc1O`, the “% substrate conversion (lower = inhibition)” value is “inactive”. Take `COc1ccccc1N=C1NC(=O)/C(=C/c2ccc(O)cc2)S1`: the “% substrate conversion (lower = inhibition)” value was “inactive”.

Consider `COc1cc(/C=C2\SC(=NC(C)(C)C)NC2=O)ccc1O`, for which the “% substrate conversion (lower = inhibition)” value is “inactive”.

Take `COc1ccccc1N=C1NC(=O)/C(=C/c2ccc3c(c2)OCCO3)S1`: the “% substrate conversion (lower = inhibition)” value is “inactive”. `COc1ccccc1N=C1NC(=O)/C(=C/c2cccn2C)S1`: the “% substrate conversion (lower = inhibition)” value is “inactive”.

Turning to `COc1ccccc1N=C1NC(=O)/C(=C/c2cc(Cl)cc(Cl)c2O)S1`, the “% substrate conversion (lower = inhibition)” value was “inactive”. Still for that read-out and setting: the value for `COc1ccccc1N=C1NC(=O)/C(=C/c2ccccc2F)S1` was “inactive”. Turning to `O=c1[nH]c2ccccc2nc1-c1ccccc1NCc1cccs1`, the “% substrate conversion (lower = inhibition)” value is “inactive”.

For the molecule `COc1ccc(/C=C2\SC(=Nc3ccccc3OC)NC2=O)c(O)c1`, the “% substrate conversion (lower = inhibition)” value was “inactive”. `COc1ccccc1N=C1NC(=O)/C(=C/c2ccc(F)c(F)c2)S1`: the “% substrate conversion (lower = inhibition)” value was “inactive”. On to `COc1ccccc1N=C1NC(=O)/C(=C/c2ccc(OC)c(OC)c2)S1`, for which the “% substrate conversion (lower = inhibition)” value is “inactive”. Take `COc1ccccc1N=C1NC(=O)/C(=C/c2cccc(F)c2)S1`: the “% substrate conversion (lower = inhibition)” value was “inactive”. Turning to `COc1ccccc1N=C1NC(=O)/C(=C/c2ccc(C)cc2)S1`, the “% substrate conversion (lower = inhibition)” value is “inactive”.

Turning to `COc1ccccc1Nc1nc(O)c(/C=C2/C=c3ccccc3=N2)s1`, the “% substrate conversion (lower = inhibition)” value was “inactive”. On to `COc1cc(/C=C2/SC(=Nc3ccc(O)cc3)NC2=O)ccc1O`, for which the “% substrate conversion (lower = inhibition)” value was “inactive”. As to `COc1ccc(N=C2NC(=O)/C(=C/c3ccc(O)c(OC)c3)S2)cc1`, the “% substrate conversion (lower = inhibition)” value is “inactive”. Turning to `COc1cc(/C=C2\SC(=Nc3ccccc3OC)NC2=O)ccc1O`, the “% substrate conversion (lower = inhibition)” value was “inactive”. On to `Nc1ccccc1-c1nc2ccccc2[nH]c1=O`, for which the “% substrate conversion (lower = inhibition)” value was “inactive”. Regarding `COc1ccccc1N=C1NC(=O)/C(=C/c2ccc(OC(F)(F)F)cc2)S1`, the “% substrate conversion (lower = inhibition)” value was “inactive”. With `COc1cc(/C=C2\SC(=Nc3ccccc3OC)NC2=O)ccc1F`, the “% substrate conversion (lower = inhibition)” value was “inactive”. With `COc1ccccc1N=C1NC(=O)/C(=C/c2ccc(C#N)cc2)S1`, the “% substrate conversion (lower = inhibition)” value was “inactive”. As to `O=C1NC(=NCc2ccccc2)S/C1=C/c1ccc(O)cc1`, the “% substrate conversion (lower = inhibition)” value is “inactive”. Take `O=C(Nc1cc(Cl)ccc1-c1nc2ccccc2[nH]c1=O)c1cccs1`: the “% substrate conversion (lower = inhibition)” value was “inactive”.

For `COc1cc(/C=C2\SC(=Nc3cccnc3)NC2=O)ccc1O`, the “% substrate conversion (lower = inhibition)” value was “inactive”.

Turning to `O=C(Nc1ccc(OC(F)(F)F)cc1-c1nc2ccccc2[nH]c1=O)c1cccs1`, the “% substrate conversion (lower = inhibition)” value is “inactive”. Still for that read-out and setting: the value for `COc1ccccc1N=C1NC(=O)/C(=C/C(C)C)S1` was “inactive”; that for `COc1ccccc1N=C1NC(=O)/C(=C/c2cccnc2)S1` was “inactive”. For the molecule `COc1ccccc1N=C1NC(=O)/C(=C/c2ccc3c(c2)OC(F)(F)O3)S1`, the “% substrate conversion (lower = inhibition)” value is “inactive”.

With `COc1ccccc1N=C1NC(=O)/C(=C/c2ccc(Cl)c(Cl)c2)S1`, the “% substrate conversion (lower = inhibition)” value is “inactive”. On to `O=C(Nc1cc(F)ccc1-c1nc2ccccc2[nH]c1=O)c1cccs1`, for which the “% substrate conversion (lower = inhibition)” value is “inactive”. For `COc1ccccc1Nc1nc(O)c(/C=c2/ccc3c(c2)C=CN=3)s1`, the “% substrate conversion (lower = inhibition)” value is “inactive”. As for `COc1cc(/C=C2\SC(=NC(C)C)NC2=O)ccc1O`, the “% substrate conversion (lower = inhibition)” value is “inactive”.
